Test results as given in PMC6595297 (British Journal of Clinical Pharmacology, 2019).

Assays:
[1] = estimated across doses and schedules, 1‐h IV infusion; cited from earlier work
[2] = Phase I DDI study: pevonedistat plasma PK alone and with fluconazole; format: in vivo, human
Summary of the method: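 Single IV pevonedistat given on day 1 alone and on day 8 with the CYP3A inhibitor. K2EDTA plasma was sampled within 1 h predose, at end of infusion, and at 0.5, 1, 2, 3, 4, 8, 12, 24, 48 and 72 h postdose. Samples were assayed by two GLP-validated LC–MS/MS methods (0.0500–25.0 and 1.00–500 ng mL−1). Noncompartmental PK was used. Day 8/day 1 geometric mean ratios with 90% CIs came from ANOVA (subject random), back-transformed.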

Safety and tolerability = format: in vivo, human
Summary of the method: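 Patients had advanced solid tumours and ECOG PS 0–1. AEs were graded by NCI CTCAE v4.03 and monitored from the first dose of any study drug until 30–40 days after the last dose. The safety population was all patients receiving at least one pevonedistat dose.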

[3] = preliminary data, cancer patients, ref data on file; cited from earlier work
[4] = Pevonedistat 8 mg m^−2, + fluconazole (day 8) vs alone (day 1), n = 12
[5] = human, plasma, intravenous, 8 mg
[6] = Pevonedistat 8 mg m^−2 + fluconazole (n = 13)
[7] = Pevonedistat 8 mg m^−2 + itraconazole (n = 13)
[8] = Pevonedistat 15 mg m^−2 + itraconazole (n = 6)
[9] = Pevonedistat 20 mg m^−2 + itraconazole (n = 19)
[10] = Pevonedistat + itraconazole, total (n = 38)
[11] = across all study groups, N = 51

NS(=O)(=O)OC[C@@H]1C[C@@H](n2ccc3c(N[C@H]4CCc5ccccc54)ncnc32)C[C@@H]1O [Pevonedistat]
Mean terminal elimination half‐life (t 1/2) [1]: 10 to 11 h | AUClast, geometric LS mean ratio (test/reference) (90% CI) [2, 4]: 110.21 (102.34–118.69) % | AUC∞, geometric LS mean ratio (test/reference) (90% CI) [2, 4]: 110.66 (102.53–119.43) % | C max, geometric LS mean ratio (test/reference) (90% CI) [2, 4]: 98.75 (82.60–118.05) % | AUC(0-inf) [2, 5]: 450 ng·h/mL | AUC(0-t) [2, 5]: 445 ng·h/mL | Cmax [2, 5]: 51.6 ng/mL | AUC(0-inf) ([2]; human, plasma, iv, 8 mg): 450 ng·h/mL | Cmax ([2]; human, plasma, iv, 8 mg): 51.6 ng/mL | clearance ([2]; human, plasma, iv, 8 mg): 528 mL/min | half-life ([2]; human, plasma, iv, 8 mg): 11.1 h | AUC∞ geometric mean ratio, presence vs. absence of fluconazole ([2]; pevonedistat 8 mg m^−2, n = 12): 1.11 | Patients who discontinued study treatment due to AEs (Safety and tolerability; N = 51): 12% | Abdominal pain, patients with AE (Safety and tolerability; [6]): 1 (8) n (%) | Anaemia, patients with AE (Safety and tolerability; [6]): 3 (23) n (%) | Asthenia, patients with AE (Safety and tolerability; [6]): 3 (23) n (%) | Constipation, patients with AE (Safety and tolerability; [6]): 3 (23) n (%) | Cough, patients with AE (Safety and tolerability; [6]): 2 (15) n (%) | Decreased appetite, patients with AE (Safety and tolerability; [6]): 4 (31) n (%) | Dehydration, patients with AE (Safety and tolerability; [6]): 1 (8) n (%) | Diarrhoea, patients with AE (Safety and tolerability; [6]): 0 n (%) | Dizziness, patients with AE (Safety and tolerability; [6]): 1 (8) n (%) | Dyspnoea, patients with AE (Safety and tolerability; [6]): 2 (15) n (%) | Fatigue, patients with AE (Safety and tolerability; [6]): 3 (23) n (%) | Headache, patients with AE (Safety and tolerability; [6]): 3 (23) n (%) | Hypokalaemia, patients with AE (Safety and tolerability; [6]): 0 n (%) | Hyponatraemia, patients with AE (Safety and tolerability; [6]): 2 (15) n (%) | Nausea, patients with AE (Safety and tolerability; [6]): 3 (23) n (%) | Vomiting, patients with AE (Safety and tolerability; [6]): 3 (23) n (%) | Abdominal pain, patients with AE (Safety and tolerability; [7]): 3 (23) n (%) | Anaemia, patients with AE (Safety and tolerability; [7]): 3 (23) n (%) | Asthenia, patients with AE (Safety and tolerability; [7]): 2 (15) n (%) | Constipation, patients with AE (Safety and tolerability; [7]): 2 (15) n (%) | Cough, patients with AE (Safety and tolerability; [7]): 4 (31) n (%) | Decreased appetite, patients with AE (Safety and tolerability; [7]): 3 (23) n (%) | Dehydration, patients with AE (Safety and tolerability; [7]): 3 (23) n (%) | Diarrhoea, patients with AE (Safety and tolerability; [7]): 4 (31) n (%) | Dizziness, patients with AE (Safety and tolerability; [7]): 2 (15) n (%) | Dyspnoea, patients with AE (Safety and tolerability; [7]): 1 (8) n (%) | Fatigue, patients with AE (Safety and tolerability; [7]): 3 (23) n (%) | Headache, patients with AE (Safety and tolerability; [7]): 0 n (%) | Hypokalaemia, patients with AE (Safety and tolerability; [7]): 2 (15) n (%) | Hyponatraemia, patients with AE (Safety and tolerability; [7]): 1 (8) n (%) | Nausea, patients with AE (Safety and tolerability; [7]): 1 (8) n (%) | Vomiting, patients with AE (Safety and tolerability; [7]): 2 (15) n (%) | Abdominal pain, patients with AE (Safety and tolerability; [8]): 1 (17) n (%) | Anaemia, patients with AE (Safety and tolerability; [8]): 2 (33) n (%) | Asthenia, patients with AE (Safety and tolerability; [8]): 0 n (%) | Constipation, patients with AE (Safety and tolerability; [8]): 0 n (%) | Cough, patients with AE (Safety and tolerability; [8]): 0 n (%) | Decreased appetite, patients with AE (Safety and tolerability; [8]): 1 (17) n (%) | Dehydration, patients with AE (Safety and tolerability; [8]): 2 (33) n (%) | Diarrhoea, patients with AE (Safety and tolerability; [8]): 1 (17) n (%) | Dizziness, patients with AE (Safety and tolerability; [8]): 1 (17) n (%) | Dyspnoea, patients with AE (Safety and tolerability; [8]): 2 (33) n (%) | Fatigue, patients with AE (Safety and tolerability; [8]): 1 (17) n (%) | Headache, patients with AE (Safety and tolerability; [8]): 0 n (%) | Hypokalaemia, patients with AE (Safety and tolerability; [8]): 2 (33) n (%) | Hyponatraemia, patients with AE (Safety and tolerability; [8]): 1 (17) n (%) | Nausea, patients with AE (Safety and tolerability; [8]): 0 n (%) | Vomiting, patients with AE (Safety and tolerability; [8]): 1 (17) n (%) | Abdominal pain, patients with AE (Safety and tolerability; [9]): 2 (11) n (%) | Anaemia, patients with AE (Safety and tolerability; [9]): 6 (32) n (%) | Asthenia, patients with AE (Safety and tolerability; [9]): 2 (11) n (%) | Constipation, patients with AE (Safety and tolerability; [9]): 3 (16) n (%) | Cough, patients with AE (Safety and tolerability; [9]): 1 (5) n (%) | Decreased appetite, patients with AE (Safety and tolerability; [9]): 4 (21) n (%) | Dehydration, patients with AE (Safety and tolerability; [9]): 2 (11) n (%) | Diarrhoea, patients with AE (Safety and tolerability; [9]): 6 (32) n (%) | Dizziness, patients with AE (Safety and tolerability; [9]): 4 (21) n (%) | Dyspnoea, patients with AE (Safety and tolerability; [9]): 3 (16) n (%) | Fatigue, patients with AE (Safety and tolerability; [9]): 8 (42) n (%) | Headache, patients with AE (Safety and tolerability; [9]): 6 (32) n (%) | Hypokalaemia, patients with AE (Safety and tolerability; [9]): 3 (16) n (%) | Hyponatraemia, patients with AE (Safety and tolerability; [9]): 2 (11) n (%) | Nausea, patients with AE (Safety and tolerability; [9]): 2 (11) n (%) | Vomiting, patients with AE (Safety and tolerability; [9]): 6 (32) n (%) | Abdominal pain, patients with AE (Safety and tolerability; [10]): 6 (16) n (%) | Anaemia, patients with AE (Safety and tolerability; [10]): 11 (29) n (%) | Asthenia, patients with AE (Safety and tolerability; [10]): 4 (11) n (%) | Constipation, patients with AE (Safety and tolerability; [10]): 5 (13) n (%) | Cough, patients with AE (Safety and tolerability; [10]): 5 (13) n (%) | Decreased appetite, patients with AE (Safety and tolerability; [10]): 8 (21) n (%) | Dehydration, patients with AE (Safety and tolerability; [10]): 7 (18) n (%) | Diarrhoea, patients with AE (Safety and tolerability; [10]): 11 (29) n (%) | Dizziness, patients with AE (Safety and tolerability; [10]): 7 (18) n (%) | Dyspnoea, patients with AE (Safety and tolerability; [10]): 6 (16) n (%) | Fatigue, patients with AE (Safety and tolerability; [10]): 12 (32) n (%) | Headache, patients with AE (Safety and tolerability; [10]): 6 (16) n (%) | Hypokalaemia, patients with AE (Safety and tolerability; [10]): 7 (18) n (%) | Hyponatraemia, patients with AE (Safety and tolerability; [10]): 4 (11) n (%) | Nausea, patients with AE (Safety and tolerability; [10]): 3 (8) n (%) | Vomiting, patients with AE (Safety and tolerability; [10]): 9 (24) n (%) | Abdominal pain, patients with AE (Safety and tolerability; Total (N = 51)): 7 (14) n (%) | Anaemia, patients with AE (Safety and tolerability; Total (N = 51)): 14 (27) n (%) | Asthenia, patients with AE (Safety and tolerability; Total (N = 51)): 7 (14) n (%) | Constipation, patients with AE (Safety and tolerability; Total (N = 51)): 8 (16) n (%) | Cough, patients with AE (Safety and tolerability; Total (N = 51)): 7 (14) n (%) | Decreased appetite, patients with AE (Safety and tolerability; Total (N = 51)): 12 (24) n (%) | Dehydration, patients with AE (Safety and tolerability; Total (N = 51)): 8 (16) n (%) | Diarrhoea, patients with AE (Safety and tolerability; Total (N = 51)): 11 (22) n (%) | Dizziness, patients with AE (Safety and tolerability; Total (N = 51)): 8 (16) n (%) | Dyspnoea, patients with AE (Safety and tolerability; Total (N = 51)): 8 (16) n (%) | Fatigue, patients with AE (Safety and tolerability; Total (N = 51)): 15 (29) n (%) | Headache, patients with AE (Safety and tolerability; Total (N = 51)): 9 (18) n (%) | Hypokalaemia, patients with AE (Safety and tolerability; Total (N = 51)): 7 (14) n (%) | Hyponatraemia, patients with AE (Safety and tolerability; Total (N = 51)): 6 (12) n (%) | Nausea, patients with AE (Safety and tolerability; Total (N = 51)): 6 (12) n (%) | Vomiting, patients with AE (Safety and tolerability; Total (N = 51)): 12 (24) n (%) | Drug‐related AE: anaemia, patients (Safety and tolerability; [11]): 6% | Drug‐related AE: decreased appetite, patients (Safety and tolerability; [11]): 6% | Drug‐related AE: diarrhoea, patients (Safety and tolerability; [11]): 10% | Drug‐related AE: fatigue, patients (Safety and tolerability; [11]): 6% | Drug‐related AE: increased AST, patients (Safety and tolerability; [11]): 6% | Drug‐related AE: nausea, patients (Safety and tolerability; [11]): 8% | Drug‐related AE: pruritus, patients (Safety and tolerability; [11]): 6% | Drug‐related AE: vomiting, patients (Safety and tolerability; [11]): 12% | Patients who died during Part A (not related to study drug) (Safety and tolerability; safety population, N = 51): 14% | Patients who experienced at least one drug‐related AE (Safety and tolerability; safety population, N = 51): 55% | Patients with at least one grade ≥3 AE (Safety and tolerability; safety population, N = 51): 43% | Patients with serious AEs (not deemed drug‐related) (Safety and tolerability; safety population, N = 51): 25% | Patients who experienced at least one AE (Safety and tolerability; safety population, N = 51, all study groups): 98% | Administered dose accounted for by metabolites [3]: approximately 80%
